# Shown are actives, neighbours in structure and some others; about 3.7% of the full set was active somewhere.
# KCNK3 block: human KCNK3 channel inhibition, primary screen; B-score at 10 µM; O14649; CHO-KCNK3 thallium flux, FluxOR fluorescence; stronger effect = lower value; actives 0.84% (n = 340,000);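 active = B-score under library mean minus 4 SD, starting fluorescence ratio at most library mean plus 5 SD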;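 note: more negative B-score means stronger inhibition of thallium flux through KCNK3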
# Kir21 block: inhibitors of mouse Kir2.1 inward-rectifier potassium channel. actives 0.85% (n = 310,000). AID 1672. B-score at 10 µM. P35561. HEK293-Kir2.1, FluxOR thallium flux fluorescence; stronger effect = lower value;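 active = fluorescence ratio B-score at or below minus 3 SD of library scores, with starting-brightness B-score within 2 SD, cut at about -4.2 in these data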;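 note: channel flux triggered by added potassium and thallium sulfate stimulus; B-score of peak minus minimum fluorescence over baseline after thallium stimulus; more negative B-score means stronger Kir2.1 block with less thallium influx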
# KCNQ1 act: human KCNQ1 channel potentiation or activation | P51787 | CHO-K1 KCNQ1, thallium flux FluxOR fluorescence; stronger effect = higher value | B-score at 10 µM | actives 0.35% (n = 310,000) | AID 2648;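 active = fluorescence ratio B-score, a plate-corrected score, at least three library SD, with initial intensity B-score within 5 SD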
# Target sequence (P51787 whole entry, looked up): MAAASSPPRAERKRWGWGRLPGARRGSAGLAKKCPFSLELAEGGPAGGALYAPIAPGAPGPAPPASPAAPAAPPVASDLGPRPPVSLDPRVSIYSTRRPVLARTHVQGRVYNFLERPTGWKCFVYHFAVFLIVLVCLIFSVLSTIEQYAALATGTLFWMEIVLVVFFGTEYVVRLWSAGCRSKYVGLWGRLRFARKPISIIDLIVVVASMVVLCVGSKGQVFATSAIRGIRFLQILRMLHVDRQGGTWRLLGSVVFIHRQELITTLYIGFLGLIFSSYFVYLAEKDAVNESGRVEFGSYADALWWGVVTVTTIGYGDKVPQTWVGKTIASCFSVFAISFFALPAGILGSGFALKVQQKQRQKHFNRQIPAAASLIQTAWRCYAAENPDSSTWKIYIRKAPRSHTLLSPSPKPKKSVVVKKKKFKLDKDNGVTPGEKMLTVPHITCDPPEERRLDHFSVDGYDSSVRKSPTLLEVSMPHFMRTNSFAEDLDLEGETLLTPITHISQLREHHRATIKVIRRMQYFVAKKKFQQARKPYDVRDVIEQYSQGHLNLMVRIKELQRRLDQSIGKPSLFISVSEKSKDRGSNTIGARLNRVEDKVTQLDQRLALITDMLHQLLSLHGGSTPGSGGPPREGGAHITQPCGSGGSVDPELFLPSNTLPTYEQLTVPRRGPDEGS
#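 Assay system: CHO-K1 cells stably expressing KCNQ1. Medium: assay buffer for compound exposure, DMSO matched across wells. Timing: 37 °C overnight plating, 90-min dark dye load, 20-min compound pretreatment. Signal: kinetic FluxOR fluorescence, 10 s baseline plus 110 s post-stimulus.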
# KCNK9 inh: human KCNK9 channel inhibition | HEK293 KCNK9, FluxOR thallium flux fluorescence; stronger effect = lower value | B-score at 10 µM | actives 1.2% (n = 310,000) | AID 488922;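 active = ratio B-score over 3 SD below the library mean, with starting fluorescence within 5 SD of its mean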;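 note: negative B-score means less thallium flux so channel inhibition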
# hERG rescue: compounds protecting human hERG from proarrhythmic drug block. Q12809. CHO-hERG, FluxOR thallium flux, dofetilide IC70 present. activation (rescue from dofetilide block), less the hit threshold, % at 10 µM. actives 0.51% (n = 310,000). AID 1511;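 active = activation above the mean of controls blocked by dofetilide plus 5 SD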;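 note: thallium influx through hERG after potassium depolarization seen as dye fluorescence rise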
# KCNQ1 inh: inhibitors of human KCNQ1 potassium channel | AID 2642 | actives 1.3% (n = 310,000) | CHO-K1 KCNQ1, FluxOR thallium flux fluorescence; stronger effect = higher value | P51787 | B-score at 10 µM;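 active = compounds whose thallium flux B-score, printed positive for inhibition, exceeds three library SD while starting fluorescence stays within three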;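 note: channel opened by potassium depolarization with thallium stimulus after 20 min compound exposure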
# * = called active by the depositor; i = inactive; . = no result shown.
SMILES,KCNK3 block,Kir21 block,KCNQ1 act,KCNK9 inh,hERG rescue,KCNQ1 inh
NS(=O)(=O)c1ccc(CCNC(=O)CSc2ccc3ccccc3c2)cc1,i,0.78,i,i,11*,i
CCCn1c(/C=C/c2ccccc2)nc2ccccc21,i,-1.3,i,i,-13,i
CCCCSC1=C(C#N)C(c2ccccc2C)CC(=O)N1 (centres undefined),i,0.01,i,i,-7,i
NC(=O)c1ccsc1NC(=O)c1ccc(S(=O)(=O)N2CCCc3ccccc32)cc1,i,1.1,i,i,-8,i
Cc1cccc(C(=O)Nc2nnc(S(=O)(=O)N(C)Cc3ccco3)s2)c1,i,0.05,i,i,-9,i
Cc1cc(NN)nc(Cc2ccccc2)n1,i,-0.13,i,i,-4,i
CCCCNC(=S)N1CCn2cccc2C1c1ccccc1 (centres undefined),i,1.2,i,i,-12,i
COc1ccc(-c2c(C)nn(-c3ccccc3)c2N)cc1OC,i,1.8,i,i,4.7*,i
C(=N\NC(=Nc1ccccc1)c1ccccn1)/c1ccccn1,i,1,i,i,-3,i
COc1ccc(C[C@H]2CN3C(=NC[C@@H]3C(C)C)N2CCNC(=O)CCC2CCCCC2)cc1,i,-6.3*,i,i,-14,i
COc1ccc2cc(Br)ccc2c1CC(=O)NC(C)(C)C,i,1,i,i,-12,i
C[C@@H]1CCC(=O)N(C[C@@H](C)CC#N)CC1,i,-0.13,i,i,0,i
CCCOc1ccc(C(=O)NNC(=S)NC(C)=O)cc1,i,-0.13,i,i,-19,i
Cc1nc2sc(C(c3ccccc3)N3CCN(C(=O)c4ccco4)CC3)c(O)n2n1 (centres undefined),i,-0.9,12*,i,2,i
CC(C)C1Cc2c(sc3[nH]c(=S)n(Cc4ccccc4)c(=O)c23)CO1 (centres undefined),i,-1,26*,i,8.8*,i
COc1ccc(OC)c(NC(=O)C2CCN(C(=O)c3cccs3)CC2)c1,i,0.52,i,i,-10,i
CCN(C[C@H]1N[C@@](C)(C(=O)OC)[C@H]2C(=O)N(C)C(=O)[C@@H]12)C(=O)Nc1ccc(OC)cc1,i,.,.,.,.,.
O=C1CC(N2CCN(S(=O)(=O)c3ccc([N+](=O)[O-])cc3)CC2)C(=O)N1c1ccccc1F (centres undefined),i,.,.,.,.,.
COc1ccc(C(=O)Nc2cccc(C(=O)Nc3cc(C)ccn3)c2)cc1,i,.,.,.,.,.
O=C(CSc1ccc(Cl)cc1)N/N=C/c1cccnc1,i,-0.68,i,i,8.2*,i
Cc1cc(C(=O)CSc2nc3ccccc3c(=O)n2C)c(C)n1Cc1ccc2c(c1)OCO2,i,-0.05,i,-7.9*,-26,i
O=C(NNc1nc2c(F)cc(F)cc2s1)c1ccccc1,i,0.28,61*,i,-7,i
CCOC(=O)c1[nH]cnc1C(=O)NC1CCN(C(=O)OC(C)(C)C)CC1,i,.,.,.,.,.
O=C(NCc1nnc(SCC(=O)N2CCCC2)o1)c1cccc(C(F)(F)F)c1,i,-0.87,i,i,-5,i
Cn1c(=O)c2c(ncn2CC(=O)N/N=C/C(Cl)=C/c2ccccc2)n(C)c1=O,i,0.07,11*,i,-8,i
SMILES,KCNK3 block,Kir21 block,KCNQ1 act,KCNK9 inh,hERG rescue,KCNQ1 inh
O=C(O)/C(=C\c1ccccc1)c1ccccc1,i,0.37,i,i,-9,i
Cc1ccc(Nc2nc(-c3cccs3)cs2)nc1,i,0.51,i,i,6.1*,i
CCOC(=O)Nc1ccc2c(c1)Nc1ccccc1S2,i,1.2,i,-6.6*,-7,i
O=C(CSc1ncccn1)NCc1cccc(Cl)c1,i,-0.22,i,i,6.3*,i
FC(F)(F)c1cccc(NC(=S)NNC(=S)NCc2ccccc2)c1,i,1.4,i,i,-15,7*
COc1ccc(Cc2nnc(SCC(=O)NC3(C#N)CCCCC3)n2N)cc1,i,-1.1,i,i,-3,i
Cc1c(C)n(Cc2ccccc2)c2ccc(C(=O)OCCCN(C)C)cc12,i,-12*,i,i,-14,i
N#CC1(CCCN2CCCCC2)c2ccccc2CCc2ccccc21,i,-5.6*,i,i,-11,i
CCn1c(CNc2ccc(Cl)cc2)nnc1SCc1ccc(Cl)cc1,i,-5*,i,i,-7,i
CN(C)c1ccc(/C=N/c2cc(-c3ccccc3)nn2-c2ccccc2)cc1,i,0.97,i,i,-15,i
O=[N+]([O-])c1cccc(NC(=S)N2CCc3ccccc32)c1,i,-0.38,i,i,-2,i
S=C(NCCNCc1ccccc1)NC1CCCCC1,.,2.1,i,-7.1*,-15,i
Cc1ccc(NC(=O)C(=O)NNC(=O)c2ccccc2C)cc1Cl,i,2.2,41*,i,46*,i
CN(CC(=O)Nc1ccc(N2CCOCC2)cc1)C(=O)CCc1cc(C(C)(C)C)c(O)c(C(C)(C)C)c1,i,0,i,i,-6,i
COc1ccccc1CNC(=S)Nc1ccc(F)cc1,i,-4.7*,i,i,-2,i
S=C(NCCC(c1ccccc1)c1ccccc1)Nc1cccc(Cl)c1,i,1.2,i,i,-8,9*
COC(=O)c1cc(NC(=O)/C=C/c2ccccc2)ccc1O,.,2.7,i,i,-5,i
Cc1ccc(C(=O)N/N=C(/CC(=O)c2cccs2)C(F)(F)F)cc1,i,1.3,13*,i,16*,i
Cc1ccc(C)c(NC(=O)CN(C)C(=O)COc2cccc3c2OC(C)(C)C3)c1,i,-1.1,i,i,-18,i
Cc1noc(/C=C/N(C)C)c1S(=O)(=O)N1CCC(C(=O)NC(C)(C)C)CC1,i,-0.26,i,i,-10,i
CCN(CC1CCCN(CCc2cccc(OC)c2)C1)C(=O)c1ccoc1C (centres undefined),i,0.5,i,i,-3,i
C=CCNCC(=O)N1N=C(c2ccc3ccccc3c2)CC1c1ccc(OC)cc1 (centres undefined),i,-4.3*,i,i,-28,i
O=C(Nc1ncc(Cc2cccc(Cl)c2)s1)c1cccs1,i,-1.5,i,-6.7*,-4,i
Cc1ccc(CN(C(=O)c2csnn2)C(C(=O)NC2CCCC2)c2ccc(C)o2)cc1 (centres undefined),i,0.49,i,-6.8*,-10,i
O=C(Nc1ncccn1)c1cc(-c2cccc(Br)c2)nc2ccccc12,i,-0.17,i,i,-4,i

# Bioassay records: PubChem, Johns Hopkins Ion Channel Center
